ChEMBL document CHEMBL3351505, “Ultrasound-assisted synthesis of novel 1,2,3-triazoles coupled diaryl sulfone moieties by the CuAAC reaction, and biological evaluation of them as antioxidant and antimicrobial agents” (Eur J Med Chem, 2014)
Converted amounts (≈) assume the structure as drawn. The source made the active and inactive calls. The calls are words filed in the database; no cut-off is given here.

How the values were obtained:
Pseudomonas aeruginosa [1] = experiment: Antibacterial activity against Pseudomonas aeruginosa ATCC 27953 after 24 hrs by two fold serial dilution method; assay type: functional
Escherichia coli [2] = experiment: Antibacterial activity against Escherichia coli ATCC 25922 using 100 uL of test compound after 24 hrs by agar well diffusion method; assay type: functional
Summary of the method: (§1)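 Agar well diffusion. Nutrient agar was spread with bacterial suspension at 1×10⁸ CFU/mL, and 10 mm wells were cut. Wells were loaded with compound solution made at 200 mg per 1 mL DMSO. Plates were incubated 24 h at 37 °C and inhibition zones were measured. DMSO served as the negative control.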

Candida albicans [3] = experiment: Antifungal activity against Candida albicans NRRL Y-477 using 100 uL of test compound after 48 hrs by agar well diffusion method; assay type: functional
Summary of the method: as §1, with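 “Sabouraud dextrose” for “Nutrient”, “yeast or fungal” for “bacterial”, “1×10⁶” for “1×10⁸”, “48” for “24”, “28” for “37”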

Pseudomonas aeruginosa [4] = experiment: Antibacterial activity against Pseudomonas aeruginosa ATCC 27953 using 100 uL of test compound after 24 hrs by agar well diffusion method; assay type: functional; summary of the method: as §1
Micrococcus luteus [5] = experiment: Antibacterial activity against Sarcina lutea using 100 uL of test compound after 24 hrs by agar well diffusion method; assay type: functional; summary of the method: as §1
Klebsiella pneumoniae [6] = experiment: Antibacterial activity against Klebsiella pneumoniae ATCC 13883 using 100 uL of test compound after 24 hrs by agar well diffusion method; assay type: functional; summary of the method: as §1
Saccharomyces cerevisiae [7] = experiment: Antifungal activity against Saccharomyces cerevisiae using 100 uL of test compound after 48 hrs by agar well diffusion method; assay type: functional
Summary of the method: as §1, with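 “Sabouraud dextrose” for “Nutrient”, “yeast or fungal” for “bacterial”, “1×10⁶” for “1×10⁸”, “48” for “24”, “28” for “37”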

Klebsiella pneumoniae [8] = experiment: Antibacterial activity against Klebsiella pneumoniae ATCC 13883 after 24 hrs by two fold serial dilution method; assay type: functional
Aspergillus niger [9] = experiment: Antifungal activity against Aspergillus niger after 48 hrs by two fold serial dilution method; assay type: functional
Summary of the method: (§2)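 Two-fold serial broth dilution in a suitable broth, run only on compounds giving inhibition zones of at least 16 mm. Final concentrations were […]. Each 5 mL received 0.1 mL inoculum and was incubated 48 h at 28 °C. MIC was the lowest concentration without growth.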

Bacillus subtilis [10] = experiment: Antibacterial activity against Bacillus subtilis ATCC 6633 using 100 uL of test compound after 24 hrs by agar well diffusion method; assay type: functional; summary of the method: as §1
Bacillus subtilis [11] = experiment: Antibacterial activity against Bacillus subtilis ATCC 6633 after 24 hrs by two fold serial dilution method; assay type: functional
Saccharomyces cerevisiae [12] = experiment: Antifungal activity against Saccharomyces cerevisiae after 48 hrs by two fold serial dilution method; assay type: functional; summary of the method: as §2
Staphylococcus aureus [13] = experiment: Antibacterial activity against Staphylococcus aureus ATCC 29213 using 100 uL of test compound after 24 hrs by agar well diffusion method; assay type: functional; summary of the method: as §1
Staphylococcus aureus [14] = experiment: Antibacterial activity against Staphylococcus aureus ATCC 29213 after 24 hrs by two fold serial dilution method; assay type: functional
Micrococcus luteus [15] = experiment: Antibacterial activity against Sarcina lutea after 24 hrs by two fold serial dilution method; assay type: functional
Priestia megaterium [16] = experiment: Antibacterial activity against Bacillus megaterium ATCC 9885 after 24 hrs by two fold serial dilution method; assay type: functional
Candida albicans [17] = experiment: Antifungal activity against Candida albicans NRRL Y-477 after 48 hrs by two fold serial dilution method; assay type: functional; summary of the method: as §2
Escherichia coli [18] = experiment: Antibacterial activity against Escherichia coli ATCC 25922 after 24 hrs by two fold serial dilution method; assay type: functional
Aspergillus niger [19] = experiment: Antifungal activity against Aspergillus niger using 100 uL of test compound after 48 hrs by agar well diffusion method; assay type: functional
Summary of the method: as §1, with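 “Sabouraud dextrose” for “Nutrient”, “yeast or fungal” for “bacterial”, “1×10⁶” for “1×10⁸”, “48” for “24”, “28” for “37”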

[20] = Antioxidant activity assessed as DPPH free radical scavenging activity by spectrophotometric assay; assay type: physicochemical
Summary of the method: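 Sample solutions at several concentrations were added to 0.004% DPPH in methanol and incubated 60 min in the dark. Absorbance was read at 517 nm against a blank. Inhibition % = (A_blank − A_sample)/A_blank × 100, where the control contained all reagents except the test compound.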

Priestia megaterium [21] = experiment: Antibacterial activity against Bacillus megaterium ATCC 9885 using 100 uL of test compound after 24 hrs by agar well diffusion method; assay type: functional; summary of the method: as §1

Row | MIC (Pseudomonas aeruginosa [1]) | MIC (Klebsiella pneumoniae [8]; ATCC 13883, 24 h) [µg/mL] | MIC (Aspergillus niger [9]) [µg/mL] | MIC (Bacillus subtilis [11]; ATCC 6633, 24 h) [µg/mL] | MIC (Saccharomyces cerevisiae [12]) | MIC (Micrococcus luteus [15]) | MIC (Candida albicans [17]) | MIC (Escherichia coli [18]; ATCC 25922, 24 h) [µg/mL] | IC50 [20] [µg/mL] | MIC (Priestia megaterium [16]; ATCC 9885, 24 h) [µg/mL] | SMILES | diameter of the inhibition zone (DIZ) (Escherichia coli [2]) | diameter of the inhibition zone (DIZ) (Candida albicans [3]) [mm] | diameter of the inhibition zone (DIZ) (Pseudomonas aeruginosa [4]) | diameter of the inhibition zone (DIZ) (Micrococcus luteus [5]) | diameter of the inhibition zone (DIZ) (Klebsiella pneumoniae [6]) | diameter of the inhibition zone (DIZ) (Saccharomyces cerevisiae [7]) | diameter of the inhibition zone (DIZ) (Bacillus subtilis [10]) | diameter of the inhibition zone (DIZ) (Staphylococcus aureus [13]) | diameter of the inhibition zone (DIZ) (Aspergillus niger [19]) [mm] | diameter of the inhibition zone (DIZ) (Priestia megaterium [21]) | further results
1 | 200 µg/mL (≈ 447 µM) | 200 (≈ 447 µM) | 100 (≈ 223 µM) | 200 (≈ 447 µM) | inactive | 200 µg/mL (≈ 447 µM) | inactive | 200 (≈ 447 µM) | 425 (≈ 950 µM) |  | O=C(Cn1cc(CC(O)c2ccc(S(=O)(=O)c3ccccc3)cc2)nn1)c1ccccc1 (centres undefined) | 17 mm | 12 | 20 mm | 20 mm | 22 mm | inactive | 19 mm | 14 mm | 29 | inactive | MIC (Staphylococcus aureus [14]): inactive; MIC (Priestia megaterium [16]): inactive
2 | 200 µg/mL (≈ 303 µM) | 200 (≈ 303 µM) | 50 (≈ 75.7 µM) |  | 200 µg/mL (≈ 303 µM) | 200 µg/mL (≈ 303 µM) | inactive | 200 (≈ 303 µM) | 125 (≈ 189 µM) | 200 (≈ 303 µM) | CC(Cc1cn(CC(=O)c2ccccc2)nn1)(OCc1cn(CC(=O)c2ccccc2)nn1)c1ccc(S(=O)(=O)c2ccccc2)cc1 (centres undefined) | 21 mm | 15 | 19 mm | 17 mm | 23 mm | 16 mm | 16 mm | inactive | 28 | 17 mm | MIC (Bacillus subtilis [11]): inactive; MIC (Staphylococcus aureus [14]): inactive
3 | inactive |  | 200 (≈ 249 µM) | 200 (≈ 249 µM) | 200 µg/mL (≈ 249 µM) | 200 µg/mL (≈ 249 µM) |  | 200 (≈ 249 µM) | 150 (≈ 186 µM) | 200 (≈ 249 µM) | O=C(Cn1cc(COC(Cc2cn(CC(=O)c3ccc(Br)cc3)nn2)c2ccc(S(=O)(=O)c3ccccc3)cc2)nn1)c1ccc(Br)cc1 (centres undefined) | 17 mm | 21 | inactive | 22 mm | inactive | 20 mm | 17 mm | 17 mm | 20 | 20 mm | MIC (Klebsiella pneumoniae [8]): inactive; MIC (Staphylococcus aureus [14]; ATCC 29213, 24 h): 200 µg/mL (≈ 249 µM); MIC (Candida albicans [17]; NRRL Y-477, 48 h): 200 µg/mL (≈ 249 µM)
4 | inactive | 200 (≈ 332 µM) | 50 (≈ 83.1 µM) |  | 200 µg/mL (≈ 332 µM) | inactive | inactive | 200 (≈ 332 µM) | 20 (≈ 33.2 µM) | 200 (≈ 332 µM) | CC(O)(Cc1cn(CC(=O)c2ccc(S(=O)(=O)c3ccccc3)cc2)nn1)c1ccc(S(=O)(=O)c2ccccc2)cc1 (centres undefined) | 19 mm | 15 | 15 mm | 14 mm | 18 mm | 17 mm | inactive | inactive | 32 | 17 mm | MIC (Bacillus subtilis [11]): inactive; MIC (Staphylococcus aureus [14]): inactive
5 | 200 µg/mL (≈ 213 µM) | 200 (≈ 213 µM) | 25 (≈ 26.6 µM) |  | inactive | 100 µg/mL (≈ 106 µM) | inactive | 200 (≈ 213 µM) | 600 (≈ 638 µM) | 200 (≈ 213 µM) | CC(Cc1cn(CC(=O)c2ccc(S(=O)(=O)c3ccccc3)cc2)nn1)(OCc1cn(CC(=O)c2ccc(S(=O)(=O)c3ccccc3)cc2)nn1)c1ccc(S(=O)(=O)c2ccccc2)cc1 (centres undefined) | 17 mm | 15 | 19 mm | 25 mm | 19 mm | 14 mm | 14 mm | 14 mm | 34 | 22 mm | MIC (Bacillus subtilis [11]): inactive; MIC (Staphylococcus aureus [14]): inactive
6 | inactive |  | 100 (≈ 108 µM) |  | inactive | 200 µg/mL (≈ 216 µM) | inactive |  | 600 (≈ 647 µM) |  | O=C(Cn1cc(COC(Cc2cn(CC(=O)c3ccc(S(=O)(=O)c4ccccc4)cc3)nn2)c2ccc(S(=O)(=O)c3ccccc3)cc2)nn1)c1ccc(S(=O)(=O)c2ccccc2)cc1 (centres undefined) | inactive | 14 | 14 mm | 19 mm | 13 mm | inactive | 14 mm | 17 mm | 20 | inactive | MIC (Klebsiella pneumoniae [8]): inactive; MIC (Bacillus subtilis [11]): inactive; MIC (Staphylococcus aureus [14]; ATCC 29213, 24 h): 200 µg/mL (≈ 216 µM); MIC (Priestia megaterium [16]): inactive; MIC (Escherichia coli [18]): inactive
7 | 200 µg/mL (≈ 430 µM) |  | 50 (≈ 107 µM) | 200 (≈ 430 µM) | inactive | 200 µg/mL (≈ 430 µM) | inactive |  | 275 (≈ 591 µM) | 200 (≈ 430 µM) | O=C(Cn1cc(CC(O)c2ccc(S(=O)(=O)c3ccccc3)cc2)nn1)c1ccc(F)cc1 (centres undefined) | 14 mm | 13 | 19 mm | 20 mm | 15 mm | inactive | 19 mm | 14 mm | 32 | 17 mm | MIC (Klebsiella pneumoniae [8]): inactive; MIC (Staphylococcus aureus [14]): inactive; MIC (Escherichia coli [18]): inactive
8 | 200 µg/mL (≈ 417 µM) | 200 (≈ 417 µM) | 50 (≈ 104 µM) | 200 (≈ 417 µM) | inactive | 200 µg/mL (≈ 417 µM) | inactive | 200 (≈ 417 µM) | 425 (≈ 886 µM) | 200 (≈ 417 µM) | CC(O)(Cc1cn(CC(=O)c2ccc(F)cc2)nn1)c1ccc(S(=O)(=O)c2ccccc2)cc1 (centres undefined) | 19 mm | 15 | 22 mm | 21 mm | 19 mm | inactive | 19 mm | 17 mm | 32 | 17 mm | MIC (Staphylococcus aureus [14]; ATCC 29213, 24 h): 200 µg/mL (≈ 417 µM)
9 | 200 µg/mL (≈ 370 µM) | 200 (≈ 370 µM) | 200 (≈ 370 µM) | 200 (≈ 370 µM) | inactive | inactive | inactive | 200 (≈ 370 µM) | 800 (≈ 1480 µM) |  | CC(O)(Cc1cn(CC(=O)c2ccc(Br)cc2)nn1)c1ccc(S(=O)(=O)c2ccccc2)cc1 (centres undefined) | 17 mm | 15 | 19 mm | inactive | 19 mm | 14 mm | 17 mm | 17 mm | 20 | inactive | MIC (Staphylococcus aureus [14]; ATCC 29213, 24 h): 200 µg/mL (≈ 370 µM); MIC (Priestia megaterium [16]): inactive
